The text below walks through data of ChEMBL document CHEMBL4706607, “Anti-tubercular profile of new selenium-menadione conjugates against Mycobacterium tuberculosis H37Rv (ATCC 27294) strain and multidrug-resistant clinical isolates” (Eur J Med Chem, 2021).

Test [1] has as its system Mycobacterium tuberculosis. The test can be described thus: Antimycobacterial activity against multidrug resistance Mycobacterium tuberculosis CDCT-16 clinical isolates assessed as reduction in bacterial growth by resazurin reduction microplate assay. Format: functional. The essentials: (§1)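 REMA in Middlebrook 7H9 broth with 10% ADC. Compounds dissolved at 1 mg/mL in DMSO and diluted to 50 μg/mL in broth containing 5% DMSO. Ten-point two-fold dilutions gave 25.0 to 0.05 μg/mL. Growth and sterility controls on each plate. MIC was the lowest concentration preventing the blue-to-pink change.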
In general terms: Resazurin is reduced to fluorescent resorufin, in cell work by metabolically active cells.

The subject of test [2] is Mycobacterium tuberculosis. The test can be described thus: Antimycobacterial activity against multidrug resistance Mycobacterium tuberculosis CDCT-27 clinical isolates assessed as reduction in bacterial growth by resazurin reduction microplate assay. Format: functional. The essentials:
as §1

Molecules are shown by their SMILES. ≈ marks a conversion by molar mass, not a printed value.

One may read the MIC as the lowest concentration found to suppress growth. On to `COc1ccc(C(=O)[Se]CC2=C(C)C(=O)c3ccccc3C2=O)cc1`, for which the MIC in test [1] and in test [2] was over 10 µM throughout.

As for `CC1=C(C[Se]C(=O)c2ccccc2C)C(=O)c2ccccc2C1=O`, the MIC in test [1] and in test [2] was 3.1 µM (≈ 1.19 µg/mL) in each case.

On to `CC1=C(C[Se]C(=O)c2ccc(C)cc2)C(=O)c2ccccc2C1=O`, for which the minimal inhibitory concentration (MIC) in test [1] and in test [2] was over 10 µM each time.

With `CC1=C(C[Se]C(=O)c2ccc(Cl)cc2)C(=O)c2ccccc2C1=O`, the MIC in test [1] and in test [2] was over 10 µM in each case.

With `NNC(=O)c1ccncc1` [ISONIAZID], the values for the MIC in test [1] and in test [2] were 100 µM (≈ 13.7 µg/mL) and 25 µM (≈ 3.43 µg/mL), respectively.

In the case of `CCCCC(=O)[Se]CC1=C(C)C(=O)c2ccccc2C1=O`, the MIC in test [1] and in test [2] was over 10 µM each time.

With `CCCC(C)C(=O)[Se]CC1=C(C)C(=O)c2ccccc2C1=O` (stereo not given), the MIC in test [1] and in test [2] was over 10 µM throughout.

As to `CC1=C(C[Se]C(=O)c2ccc(F)cc2)C(=O)c2ccccc2C1=O`, the MIC in test [1] was determined as 0.8 µM (≈ 0.31 µg/mL); in test [2], 3.1 µM (≈ 1.2 µg/mL).

Consider `CCc1ccc(C(=O)[Se]CC2=C(C)C(=O)c3ccccc3C2=O)cc1`, for which the MIC in test [1] and in test [2] was over 10 µM throughout.

In the case of `CC1=C(C[Se]C(=O)c2ccccc2)C(=O)c2ccccc2C1=O`, the minimal inhibitory concentration (MIC) in test [1] and in test [2] was 0.8 µM (≈ 0.295 µg/mL) in each case.
